Reference: ChEMBL document CHEMBL3352372, “Design, synthesis and 3D-QSAR studies of new diphenylamine containing 1,2,4-triazoles as potential antitubercular agents” (Eur J Med Chem, 2014)
Values after ≈ are worked out from the molar mass of the structure shown.

Tests used:
[1] = tested on: Mycobacterium tuberculosis; assay: Antitubercular activity Mycobacterium tuberculosis H37Rv assessed as growth inhibition after 5 days by MABA method; format: functional; details: for MIC: Mycobacterium tuberculosis, H37Rv, 120 h
Outline: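 Log-phase H37Rv was diluted to a final OD550 of 0.05 in Middlebrook 7H9 broth, and compounds in DMSO were added in 96-well plates. After a further 24 h at 37 °C/5% CO2, fluorescence was read (ex 544 nm, em 590 nm). Inhibition was scored against the untreated control, with >90% inhibition counted as active in the initial screen.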

Pseudomonas aeruginosa = assay: Antibacterial activity Pseudomonas aeruginosa ATCC-27853 assessed as growth inhibition after 24 hrs by twofold serial dilution technique; format: functional; details: ATCC-27853, 24 h
Outline: (§1)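 Tube twofold serial dilution of compounds dissolved in DMSO, under aseptic conditions. Solvent, growth (negative) and drug (ampicillin) controls were run alongside. Tubes were incubated 24 h at 37 °C. MIC was taken as the lowest concentration giving apparent complete inhibition of growth. Strains were first screened by cup plate method.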

Staphylococcus aureus = assay: Antibacterial activity Staphylococcus aureus ATCC-25923 assessed as growth inhibition after 24 hrs by twofold serial dilution technique; format: functional; details: ATCC-25923, 24 h; outline: as §1
[2] = tested on: Mycobacterium tuberculosis; assay: Antitubercular activity Mycobacterium tuberculosis H37Rv assessed as growth inhibition after 30 days by agar microdilution method; format: functional
Outline: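 M. tuberculosis H37Rv (ATCC 27294) grown on L-J medium, harvested in 0.85% saline with 0.05% Tween-80. Compounds, from a DMSO stock, were added as twofold dilutions to Middlebrook 7H10 agar with OADC in tubes. After 30 days of incubation, tubes were compared with untreated H37Rv control tubes. The lowest concentration giving complete inhibition of colonies was reported.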

Escherichia coli = assay: Antibacterial activity Escherichia coli ATCC-25922 assessed as growth inhibition after 24 hrs by twofold serial dilution technique; format: functional; details: ATCC-25922, 24 h; outline: as §1
Bacillus spizizenii = assay: Antibacterial activity Bacillus Bacillus subtilis ATCC 6633 assessed as growth inhibition after 24 hrs by twofold serial dilution technique; format: functional; details: ATCC 6633, 24 h; outline: as §1
[3] = Cytotoxicity against human HepG2 cells after 72 hrs by MTT assay; format: cell-based
[4] = Cytotoxicity against african green monkey Vero cells after 72 hrs by MTT assay; format: cell-based; details: chlorocebus sabaeus
Outline: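 After media removal and a PBS wash, dilutions were added with DMSO control, then incubated 72 h at 37 °C, 5% CO2. Cells were washed, given MTT for 3 h in the dark, and solubilized in DMSO 1–2 h. CC50 was extrapolated from plotted % inhibition (100 − % viability) against concentration.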

SMILES | -logMIC [1] | MIC [1] | MIC (Pseudomonas aeruginosa) | MIC (Staphylococcus aureus) | MIC [2] | MIC (Escherichia coli) | MIC (Bacillus spizizenii) | CC50 at 72 h [3] | CC50 at 72 h [4]
COc1ccc(/C=N/n2c(Cc3ccccc3Nc3c(Cl)cccc3Cl)nn(CN3CCCCC3)c2=S)cc1OC | 4.903 | 12.5 µM (≈ 7.64 µg/mL) | 25 µM (≈ 15.3 µg/mL) | 12.5 µM (≈ 7.64 µg/mL) | 6.25 µM (≈ 3.82 µg/mL) | 25 µM (≈ 15.3 µg/mL) | 25 µM (≈ 15.3 µg/mL) |  | 
S=c1n(CN2CCOCC2)nc(Cc2ccccc2Nc2c(Cl)cccc2Cl)n1/N=C/c1cccs1 | 5.796 | 1.6 µM (≈ 0.895 µg/mL) | 12.5 µM (≈ 6.99 µg/mL) | 6.25 µM (≈ 3.5 µg/mL) | 3.12 µM (≈ 1.75 µg/mL) | 6.25 µM (≈ 3.5 µg/mL) | 12.5 µM (≈ 6.99 µg/mL) | 250 µM | > 300 µM
S=c1n(CN2CCOCC2)nc(Cc2ccccc2Nc2c(Cl)cccc2Cl)n1/N=C/c1ccncc1 | 4.903 | 12.5 µM (≈ 6.93 µg/mL) | 25 µM (≈ 13.9 µg/mL) | 12.5 µM (≈ 6.93 µg/mL) | 12.5 µM (≈ 6.93 µg/mL) | 25 µM (≈ 13.9 µg/mL) | 12.5 µM (≈ 6.93 µg/mL) |  | 
S=c1n(CN2CCOCC2)nc(Cc2ccccc2Nc2c(Cl)cccc2Cl)n1/N=C/c1ccco1 | 5.505 | 3.12 µM (≈ 1.7 µg/mL) | 25 µM (≈ 13.6 µg/mL) | 12.5 µM (≈ 6.79 µg/mL) | 3.12 µM (≈ 1.7 µg/mL) | 12.5 µM (≈ 6.79 µg/mL) | 12.5 µM (≈ 6.79 µg/mL) | > 300 µM | > 300 µM
CC1(C)S[C@@H]2[C@H](NC(=O)[C@H](N)c3ccccc3)C(=O)N2[C@H]1C(=O)O [AMPICILLIN] |  |  | < 6.25 µM | 6.25 µM (≈ 2.18 µg/mL) |  | < 6.25 µM | 6.25 µM (≈ 2.18 µg/mL) |  | 
O=c1c2ccccc2nc2n(/N=C/c3ccco3)c(Cc3ccccc3Nc3c(Cl)cccc3Cl)nn12 | 4.602 | 25 µM (≈ 13.2 µg/mL) | 12.5 µM (≈ 6.62 µg/mL) | 12.5 µM (≈ 6.62 µg/mL) |  | 12.5 µM (≈ 6.62 µg/mL) | 12.5 µM (≈ 6.62 µg/mL) |  | 
S=c1n(CN2CCCCC2)nc(Cc2ccccc2Nc2c(Cl)cccc2Cl)n1/N=C/c1ccco1 | 5.204 | 6.25 µM (≈ 3.38 µg/mL) | 25 µM (≈ 13.5 µg/mL) | 25 µM (≈ 13.5 µg/mL) | 6.25 µM (≈ 3.38 µg/mL) | 12.5 µM (≈ 6.77 µg/mL) | 25 µM (≈ 13.5 µg/mL) | 262 µM | > 300 µM
O=C1CSC(c2ccccc2)N1n1c(Cc2ccccc2Nc2c(Cl)cccc2Cl)n[nH]c1=S (centres undefined) | 4.301 | 50 µM (≈ 26.4 µg/mL) | 12.5 µM (≈ 6.61 µg/mL) | 12.5 µM (≈ 6.61 µg/mL) |  | 12.5 µM (≈ 6.61 µg/mL) | 12.5 µM (≈ 6.61 µg/mL) |  | 
COc1ccc(C2SCC(=O)N2n2c(Cc3ccccc3Nc3c(Cl)cccc3Cl)n[nH]c2=S)cc1 (centres undefined) | 4.301 | 50 µM (≈ 27.9 µg/mL) | 100 µM (≈ 55.9 µg/mL) | 12.5 µM (≈ 6.98 µg/mL) |  | 100 µM (≈ 55.9 µg/mL) | 100 µM (≈ 55.9 µg/mL) |  | 
S=c1n(CN2CCCCC2)nc(Cc2ccccc2Nc2c(Cl)cccc2Cl)n1/N=C/c1ccncc1 | 4.903 | 12.5 µM (≈ 6.91 µg/mL) | 25 µM (≈ 13.8 µg/mL) | 12.5 µM (≈ 6.91 µg/mL) | 12.5 µM (≈ 6.91 µg/mL) | 25 µM (≈ 13.8 µg/mL) | 25 µM (≈ 13.8 µg/mL) |  | 
S=c1n(CN2CCOCC2)nc(Cc2ccccc2Nc2c(Cl)cccc2Cl)n1/N=C/c1ccccc1 | 6.699 | 0.2 µM (≈ 0.111 µg/mL) | 12.5 µM (≈ 6.92 µg/mL) | 6.25 µM (≈ 3.46 µg/mL) | 0.2 µM (≈ 0.111 µg/mL) | 12.5 µM (≈ 6.92 µg/mL) | 6.25 µM (≈ 3.46 µg/mL) | > 300 µM | > 300 µM
NNC(=O)c1ccncc1 [ISONIAZID] |  | < 0.2 µM |  |  | < 0.2 µM |  |  |  | 
COc1ccc(C2SCC(=O)N2n2c(Cc3ccccc3Nc3c(Cl)cccc3Cl)n[nH]c2=S)cc1OC (centres undefined) | 4.301 | 50 µM (≈ 29.4 µg/mL) | 100 µM (≈ 58.9 µg/mL) | 100 µM (≈ 58.9 µg/mL) |  | 100 µM (≈ 58.9 µg/mL) | 100 µM (≈ 58.9 µg/mL) |  | 
COc1ccc(/C=N/n2c(Cc3ccccc3Nc3c(Cl)cccc3Cl)nn(CN3CCOCC3)c2=S)cc1 | 5.204 | 6.25 µM (≈ 3.65 µg/mL) | 12.5 µM (≈ 7.29 µg/mL) | 6.25 µM (≈ 3.65 µg/mL) | 6.25 µM (≈ 3.65 µg/mL) | 6.25 µM (≈ 3.65 µg/mL) | 12.5 µM (≈ 7.29 µg/mL) | > 300 µM | > 300 µM
O=c1c2ccccc2nc2n(/N=C/c3ccccc3)c(Cc3ccccc3Nc3c(Cl)cccc3Cl)nn12 | 4.903 | 12.5 µM (≈ 6.74 µg/mL) | 12.5 µM (≈ 6.74 µg/mL) | 12.5 µM (≈ 6.74 µg/mL) | 12.5 µM (≈ 6.74 µg/mL) | 12.5 µM (≈ 6.74 µg/mL) | 12.5 µM (≈ 6.74 µg/mL) |  | 
O=C1CSC(c2ccco2)N1n1c(Cc2ccccc2Nc2c(Cl)cccc2Cl)n[nH]c1=S (centres undefined) | 4.602 | 25 µM (≈ 13 µg/mL) | 12.5 µM (≈ 6.48 µg/mL) | 12.5 µM (≈ 6.48 µg/mL) |  | 12.5 µM (≈ 6.48 µg/mL) | 12.5 µM (≈ 6.48 µg/mL) |  | 
COc1ccc(/C=N/n2c(Cc3ccccc3Nc3c(Cl)cccc3Cl)nn3c(=O)c4ccccc4nc23)cc1OC | 4.602 | 25 µM (≈ 15 µg/mL) | 50 µM (≈ 30 µg/mL) | 12.5 µM (≈ 7.49 µg/mL) |  | 25 µM (≈ 15 µg/mL) | 25 µM (≈ 15 µg/mL) |  | 
O=c1c2ccccc2nc2n(/N=C/c3cccs3)c(Cc3ccccc3Nc3c(Cl)cccc3Cl)nn12 | 4.903 | 12.5 µM (≈ 6.82 µg/mL) | 12.5 µM (≈ 6.82 µg/mL) | 12.5 µM (≈ 6.82 µg/mL) | 12.5 µM (≈ 6.82 µg/mL) | 12.5 µM (≈ 6.82 µg/mL) | 12.5 µM (≈ 6.82 µg/mL) |  | 
O=C1CSC(c2cccs2)N1n1c(Cc2ccccc2Nc2c(Cl)cccc2Cl)n[nH]c1=S (centres undefined) | 4.602 | 25 µM (≈ 13.4 µg/mL) | 12.5 µM (≈ 6.68 µg/mL) | 12.5 µM (≈ 6.68 µg/mL) |  | 12.5 µM (≈ 6.68 µg/mL) | 12.5 µM (≈ 6.68 µg/mL) |  | 
COc1ccc(/C=N/n2c(Cc3ccccc3Nc3c(Cl)cccc3Cl)nn3c(=O)c4ccccc4nc23)cc1 | 4.602 | 25 µM (≈ 14.2 µg/mL) | 100 µM (≈ 56.9 µg/mL) | 100 µM (≈ 56.9 µg/mL) |  | 100 µM (≈ 56.9 µg/mL) | 25 µM (≈ 14.2 µg/mL) |  | 
COc1ccc(/C=N/n2c(Cc3ccccc3Nc3c(Cl)cccc3Cl)nn(CN3CCCCC3)c2=S)cc1 | 4.903 | 12.5 µM (≈ 7.27 µg/mL) | 12.5 µM (≈ 7.27 µg/mL) | 12.5 µM (≈ 7.27 µg/mL) | 12.5 µM (≈ 7.27 µg/mL) | 6.25 µM (≈ 3.63 µg/mL) | 12.5 µM (≈ 7.27 µg/mL) |  | 
COc1ccc(/C=N/n2c(Cc3ccccc3Nc3c(Cl)cccc3Cl)nn(CN3CCOCC3)c2=S)cc1OC | 5.204 | 6.25 µM (≈ 3.83 µg/mL) | 12.5 µM (≈ 7.67 µg/mL) | 12.5 µM (≈ 7.67 µg/mL) | 6.25 µM (≈ 3.83 µg/mL) | 6.25 µM (≈ 3.83 µg/mL) | 12.5 µM (≈ 7.67 µg/mL) | 282 µM | > 300 µM
O=C1CSC(c2ccncc2)N1n1c(Cc2ccccc2Nc2c(Cl)cccc2Cl)n[nH]c1=S (centres undefined) | 4.903 | 12.5 µM (≈ 6.62 µg/mL) | 50 µM (≈ 26.5 µg/mL) | 25 µM (≈ 13.2 µg/mL) | 6.25 µM (≈ 3.31 µg/mL) | 50 µM (≈ 26.5 µg/mL) | 12.5 µM (≈ 6.62 µg/mL) |  | 
S=c1n(CN2CCCCC2)nc(Cc2ccccc2Nc2c(Cl)cccc2Cl)n1/N=C/c1ccccc1 | 5.204 | 6.25 µM (≈ 3.45 µg/mL) | 25 µM (≈ 13.8 µg/mL) | 12.5 µM (≈ 6.89 µg/mL) | 6.25 µM (≈ 3.45 µg/mL) | 12.5 µM (≈ 6.89 µg/mL) | 25 µM (≈ 13.8 µg/mL) | > 300 µM | > 300 µM
O=c1c2ccccc2nc2n(/N=C/c3ccncc3)c(Cc3ccccc3Nc3c(Cl)cccc3Cl)nn12 | 4.602 | 25 µM (≈ 13.5 µg/mL) | 100 µM (≈ 54 µg/mL) | 100 µM (≈ 54 µg/mL) |  | 25 µM (≈ 13.5 µg/mL) | 100 µM (≈ 54 µg/mL) |  | 
S=c1n(CN2CCCCC2)nc(Cc2ccccc2Nc2c(Cl)cccc2Cl)n1/N=C/c1cccs1 | 4.903 | 12.5 µM (≈ 6.97 µg/mL) | 12.5 µM (≈ 6.97 µg/mL) | 12.5 µM (≈ 6.97 µg/mL) | 12.5 µM (≈ 6.97 µg/mL) | 12.5 µM (≈ 6.97 µg/mL) | 12.5 µM (≈ 6.97 µg/mL) |  | 
